# TDP2 inh = blocks human TDP2 phosphodiesterase activity | O95551 | recombinant TDP2, T5PNP hydrolysis, p-nitrophenol absorbance 415 nm | inhibition, % at 12.8 µM | actives 0.34% (n = 370,000);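 active = inhibition above the mean of all tested compounds plus 3 SD, set per campaign, cut at about 25% in these data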;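 note: 0% = DMSO with enzyme and 100% = buffer with substrate but no TDP2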
#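 System – recombinant human TDP2 · Amount – 120 nM TDP2 per well · Buffer or medium – Mg2+-containing Tris-HCl buffer, pH 7.5 · Reagent – T5PNP substrate, 5 mM · Dosing – 12.8 µM single point, 1% DMSO · Incubation – 2 h at 37 °C · Measured by – epi absorbance · Read-out basis – percent inhibition · Benchmarks – high control without enzyme, low control DMSO plus TDP2 · Repeats – singlicate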
# Apaf1 inhib = human Apaf-1 inhibition | reconstituted apoptosome caspase-3 activity, DEVD-Rh110 fluorescence | inhibition, % at 20 µM | actives 0.71% (n = 330,000); active = inhibition of at least 40% at 20 µM;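 note: plate controls were DMSO wells for no effect and DEVD-CHO caspase inhibitor wells for full effect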
# Target sequence (O14727 whole entry, looked up): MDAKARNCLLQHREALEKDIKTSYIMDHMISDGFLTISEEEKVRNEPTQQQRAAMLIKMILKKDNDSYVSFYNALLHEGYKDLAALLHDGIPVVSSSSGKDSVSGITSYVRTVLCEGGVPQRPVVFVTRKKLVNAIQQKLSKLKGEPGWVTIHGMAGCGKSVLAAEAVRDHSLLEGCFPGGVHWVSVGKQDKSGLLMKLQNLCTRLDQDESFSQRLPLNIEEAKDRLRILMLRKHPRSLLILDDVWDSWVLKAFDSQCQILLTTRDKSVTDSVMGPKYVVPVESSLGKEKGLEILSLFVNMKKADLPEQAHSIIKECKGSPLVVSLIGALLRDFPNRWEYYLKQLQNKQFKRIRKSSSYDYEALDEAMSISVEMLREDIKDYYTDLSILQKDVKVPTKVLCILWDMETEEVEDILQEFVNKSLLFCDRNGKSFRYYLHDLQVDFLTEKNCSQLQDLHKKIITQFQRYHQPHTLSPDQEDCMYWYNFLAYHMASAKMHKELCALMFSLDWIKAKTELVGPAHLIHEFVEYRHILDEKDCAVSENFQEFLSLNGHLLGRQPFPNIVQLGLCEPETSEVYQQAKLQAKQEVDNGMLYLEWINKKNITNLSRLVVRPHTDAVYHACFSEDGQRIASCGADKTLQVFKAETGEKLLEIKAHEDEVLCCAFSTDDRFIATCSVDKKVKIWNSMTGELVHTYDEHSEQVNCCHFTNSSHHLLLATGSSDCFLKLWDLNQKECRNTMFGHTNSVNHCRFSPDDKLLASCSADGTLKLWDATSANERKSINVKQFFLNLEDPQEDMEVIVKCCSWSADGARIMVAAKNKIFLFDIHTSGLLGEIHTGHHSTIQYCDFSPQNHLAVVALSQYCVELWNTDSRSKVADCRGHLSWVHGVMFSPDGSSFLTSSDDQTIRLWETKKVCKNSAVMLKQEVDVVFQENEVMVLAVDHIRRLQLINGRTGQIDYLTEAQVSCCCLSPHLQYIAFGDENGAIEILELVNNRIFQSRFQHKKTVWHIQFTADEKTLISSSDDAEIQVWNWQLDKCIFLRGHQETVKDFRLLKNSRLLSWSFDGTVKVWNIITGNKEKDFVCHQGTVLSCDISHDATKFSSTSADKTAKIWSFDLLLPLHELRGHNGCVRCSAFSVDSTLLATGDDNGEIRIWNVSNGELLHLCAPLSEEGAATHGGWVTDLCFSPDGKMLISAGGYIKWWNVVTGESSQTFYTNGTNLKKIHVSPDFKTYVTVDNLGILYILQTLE
#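 Assay system: Apoptosome proteins | Medium: pH 7.5 Hepes buffer with CHAPS, BSA, DTT | Also added: Cytochrome c and DEVD-Rh110 substrate | Times: 30 min plus 50 min, RT | Detection: Rhodamine 110 fluorescence at Ex 480/Em 540 nm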
# PP5 inh = PP5 (human) phosphatase inhibition | P53041 | purified PP5c, OMFP substrate fluorescence | inhibition, % at 6.7 µM | actives 0.18% (n = 320,000) | AID 1987;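 active = inhibition above the campaign's mean inhibition across all tested compounds plus 3 SD, cut at about 9.5% in these data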;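 note: 0% = DMSO only and 100% = 100 µM cantharidin control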
# PP1 inh = counter-screen for PP5 inhibitors: inhibitors of human PP1-alpha; purified PP1alpha, OMFP fluorescence; P62136; actives 0.9% (n = 320,000); inhibition, % at 6.7 µM; AID 2235;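 active = inhibition above the mean inhibition of all tested compounds plus 3 SD, computed separately for each screening campaign, cut at about 15% in these data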
# GSTO1 inh = blocks human GSTO1 in RBBP9 counter-screen. recombinant GSTO1, activity-based probe fluorescence polarization. inhibition, % at 5.96 µM. actives 1.1% (n = 300,000). AID 1974;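 active = inhibition above the campaign mean inhibition plus 3 SD, cut at about 35% in these data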;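 note: 0% = GSTO1-1 with DMSO and 100% = wells lacking GSTO1-1 enzyme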
# Apaf-1 inh conf = Apaf-1 inhibition, single-dose confirmed; shares compounds with Apaf1 inhib; reconstituted apoptosome, caspase-3 DEVD-Rh110 fluorescence; inhibition, % at 20 µM; actives 25% (n = 1,800);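 active = mean inhibition of at least 40% at 20 µM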;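 note: plate controls were DMSO wells for no effect and DEVD-CHO caspase inhibitor control wells for full effect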
# Rh110 quench = interferes with Rh110 fluorescence, flagging false Apaf-1 inhibitors; 1,800 tested, under 10 active; shares compounds with Apaf1 inhib; activation (fluorescence interference), % at 20 µM; Rh110 fluorescence interference, quenched caspase reaction;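 active = signal rise of 40% or more at 20 µM, treated as a fluorescence artifact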
# Fluor interf inh = shows fluorescence interference in the Apaf-1 inhibitor assay format; fluorescence interference counterscreen, Apaf-1 assay format; IC50, µM; shares compounds with Apaf1 inhib; 460 tested, under 10 active; call rule not given here
# TDP2 confirm = human TDP2 inhibition, confirmation. shares compounds with TDP2 inh. recombinant human TDP2, absorbance read-out. inhibition, % at 12.8 µM. actives 22% (n = 1,100); in the data active = inhibition above about 25%;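 note: 0% = vehicle with enzyme and 100% = no enzyme buffer only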
# Numbers without * were called inactive; x = not tested or not shown; ! = not active in a repeat. Compounds with a hit are over-represented: about 2.1% of the library has one in this group of screens.
SMILES,TDP2 inh,Apaf1 inhib,PP5 inh,PP1 inh,GSTO1 inh,Apaf-1 inh conf,Rh110 quench,TDP2 confirm,others
CCOC(=O)C(C)(C)N(Cc1cccc(C)c1)S(=O)(=O)c1cccc([N+](=O)[O-])c1,10,11,5,4,3,x,x,x,
COC(=O)c1cc2c(c3c4ccccc4n(S(=O)(=O)c4cccc(C)c4)c13)C(=O)N(Cc1ccccc1OC)C2,8,x,x,x,x,x,x,x,
COc1ccc(-n2c(C)cc(/C=N/Nc3nnc(C)n3N)c2C)cc1,73*,53*,1,-2,46*,1,0,14,
Cc1cccc(NC2=C(NCCO)C(=O)c3ccccc3C2=O)c1,58*,56*,4,4,42*,35,9,2,
Cc1[nH]n(-c2ccccc2)c(=O)c1C(c1cccc([N+](=O)[O-])c1O)c1c(C)[nH]n(-c2ccccc2)c1=O,84*,88*,6,2,64*,27,4,3,
Cc1ccc2[nH]c3c(c2c1)CN(C(=O)CN1CCN(c2cccc(C)c2C)CC1)CC3,-8,43*,1,4,-3,19,6,x,
CCN(CC)CCN(Cc1cc2cc(C)cc(C)c2[nH]c1=O)C(=S)NCc1ccco1,-10,15,2,-1,0,x,x,x,
CCCCc1oc2ccccc2c1C(=O)c1cc(I)c(OCCN(CC)CC)c(I)c1,x,53*,0,10,-2,6,13,x,
Cc1ccc(S(=O)(=O)NC2=C(N3CCN(c4ccccc4F)CC3)C(=O)c3ccccc3C2=O)cc1,25*!,76*,2,-1,12,20,2,1,
Cc1cccc(NC(=O)CCS(=O)(=O)c2ccc3nc(C)sc3c2)c1,1,x,x,x,x,x,x,x,
Cc1nc(-[n+]2nc(-c3ccncc3)nn2-c2ccccc2)sc1C,-5,x,x,x,x,x,x,x,
COC(=O)C1=C(C)N(C)C(=NCc2cccc(C(F)(F)F)c2)NC1c1ccccc1C(F)(F)F (centres undefined),-6,x,x,x,x,x,x,x,
Cn1nnnc1Sc1ncnc2scc(-c3cnc(N)nc3)c12,12,x,x,x,x,x,x,x,
CCCCNc1c(-c2ccc(OC)c(Sc3ccc(OC)cc3)c2)nc2cnccn12,2,43*,x,x,x,22,7,x,
COc1ccc(CC(=O)NC2CCCCN(Cc3ccc(Cl)cc3)C2=O)cc1OC (centres undefined),-13,x,x,x,x,x,x,x,
CCCCCn1c(NC(=O)c2ccco2)c(S(=O)(=O)c2ccc(C)cc2)c2nc3ccccc3nc21,69*,63*,1,9,12,34,13,1,
O=C(NCc1ccc(F)c(F)c1)C1CCC(CNS(=O)(=O)c2cccc3cccnc23)CC1 (centres undefined),2,x,x,x,x,x,x,x,
Cc1ccccc1CN1CCN(C(=O)c2ccco2)CC1,28*,-2,4,1,-2,x,x,6,
COc1ccc(/C=N\NC(=O)c2ccccc2F)cc1COc1ccc(F)cc1F,-9,24,3,5,-12,x,x,x,
Cc1[nH]n(-c2ccccc2)c(=O)c1/C=N/c1nn[nH]n1,27*,26,1,-1,10,x,x,9,
Oc1ccc(C2=NNC(c3ccc(O)cc3)=NN2)cc1,28*,-5,0,1,6,x,x,-1,
CC(C)(C)c1ccc(C(O)CCCN2CCC(C(O)(c3ccccc3)c3ccccc3)CC2)cc1 (centres undefined),-11,53*,5,3,3,16,3,x,
Fc1ccc(NC(=S)Nc2cccc3cnccc23)cc1,30*,95*,0,-2,15,21,0,-1,
C=C1C(=O)[C@]23C[C@H]1CC[C@H]2[C@]1(C)CCC[C@@](C)(C(=O)OC)[C@H]1C[C@@H]3O,10,x,x,x,x,x,x,x,
O=C(O)c1ccc(NC2=C/C(=N/S(=O)(=O)c3ccccc3)c3ccccc3C2=O)cc1,72*,96*,x,x,x,97*,-1,77*,Fluor interf inh=>100
CCc1cc2c(nc1CC)CCCN2S(=O)(=O)c1cccs1,-12,x,x,x,x,x,x,x,
O=C(NCc1ccc(C(=O)NCC2CCCO2)cc1)c1cccc(Br)c1 (centres undefined),1,x,x,x,x,x,x,x,
COc1cc2c(cc1O)CC[n+]1cc3c(OC)c(OC)ccc3cc1-2,11,-6,0,1,-8,x,x,x,

# High-throughput results as filed in PubChem.
